ChEMBL document CHEMBL3351236, “Prodrug oncrasin-266 improves the stability, pharmacokinetics, and safety of NSC-743380” (Bioorg Med Chem, 2014)
Activity calls are given as the source filed them. The rule behind the calls is not given here.

What was measured:
[1] = test system: Mus musculus; assay: Toxicity in Balb/c mouse assessed as histopathological changes in liver at 150 mg/kg, ip dosed once using compound formulated in Solutol HS15 and ethyl alcohol measured after 48 hrs; settings: in vivo
[2] = test system: Lung; assay: Drug level in lung of Balb/c mouse xenografted with human Calu3 cells assessed as aldehyde metabolite level at 60 mg/kg, iv using compound formulated in Solutol HS15 and ethyl alcohol measured after 24 hrs by HPLC/MS method; format: ADME, organism-based, Calu-3; parameters: dose 60 mg/kg, route intravenous; settings: in vivo
Summary of the method: (§1)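 Nude mice bearing subcutaneous Calu3 xenografts, 1 mouse per treatment group. Organs and tumor were taken 24 h later and kept at −80°C, then homogenized in methanol (50 mg/ml) on ice. Homogenate was extracted with acetonitrile containing 0.2% formic acid plus an internal standard, centrifuged, and the supernatant analyzed by HPLC/MS.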

[3] = test system: Mus musculus; assay: Toxicity in Balb/c mouse assessed as serum AST level at 25 mg/kg, ip dosed daily for 8 days using compound formulated in Solutol HS15 and ethyl alcohol; settings: in vivo, 192 h
[4] = Stability in powder form in non-evacuated chambers at room temperature by HPLC method; format: physicochemical
Summary of the method: (§2)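 Powders were kept at 4°C, room temperature (21°C) or 37°C and sampled for up to 90 days. Each aliquot was dissolved in DMSO, diluted with 9 volumes acetonitrile, and analyzed by HPLC for purity.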

[5] = test system: NCI-H460; assay: Anticancer activity against human H460 cells at 0.03 to 30 uM by sulforhodamine B assay; format: functional, cell-based
Summary of the method: (§3)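 Sulforhodamine B viability assay on lung cancer cells exposed to a range of compound concentrations for 3 days. Untreated reference: DMSO-treated cells set as 100. Values are mean ± SD of quadruplicate wells.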

[6] = test system: Mus musculus; assay: Half life in Balb/c mouse assessed as oncrasin-72 release at 25 mg/kg, iv using compound formulated in Solutol HS15 and ethyl alcohol by HPLC/MS method; format: ADME, organism-based; parameters: dose 25 mg/kg, route intravenous; settings: in vivo
Summary of the method: (§4)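 Balb/c mice received 25 mg/kg by tail vein in Solutol HS15/ethanol vehicle. Blood was drawn from the tail vein at 0, 1, 2, 3.5, 7 and 24 h, 3 mice per time point, into lithium-heparin tubes. Plasma (50 µl) was precipitated with 150 µl acetonitrile containing 0.2% formic acid and internal standard, iced 15 min, centrifuged, and the supernatant analyzed by HPLC/MS for parent and released drug.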

[7] = test system: Liver; assay: Drug level in liver of Balb/c mouse xenografted with human Calu3 cells assessed as oncrasin-72 level at 60 mg/kg, iv using compound formulated in Solutol HS15 and ethyl alcohol measured after 24 hrs by HPLC/MS method; format: ADME, organism-based, Calu-3; parameters: dose 60 mg/kg, route intravenous; settings: in vivo
Summary of the method: as §1

[8] = test system: Mus musculus; assay: Toxicity in Balb/c mouse assessed as serum ALP level at 150 mg/kg, ip dosed daily for 3 days using compound formulated in Solutol HS15 and ethyl alcohol measured on day 6; format: organism-based; parameters: dose 150 mg/kg, route intraperitoneal; settings: in vivo, 72 h
[9] = test system: NCI-H157; assay: Anticancer activity against human NCI-H157 cells at 0.03 to 30 uM by sulforhodamine B assay; format: functional, cell-based
Summary of the method: as §3

[10] = test system: Calu-3; assay: Anticancer activity against human Calu3 cells at 0.03 to 30 uM by sulforhodamine B assay; format: functional, cell-based
Summary of the method: as §3

[11] = test system: Mus musculus; assay: Toxicity in Balb/c mouse assessed as serum ALT level at 25 mg/kg, ip dosed daily for 8 days using compound formulated in Solutol HS15 and ethyl alcohol measured on day 6; format: organism-based; parameters: dose 25 mg/kg, route intraperitoneal; settings: in vivo, 192 h
[12] = test system: Mus musculus; assay: Toxicity in Balb/c mouse assessed as serum AST level at 150 mg/kg, ip dosed daily for 3 days using compound formulated in Solutol HS15 and ethyl alcohol measured on day 6; format: organism-based; parameters: dose 150 mg/kg, route intraperitoneal; settings: in vivo, 72 h
[13] = test system: Tumour; assay: Drug level in tumor of Balb/c mouse xenografted with human Calu3 cells assessed as aldehyde metabolite level at 60 mg/kg, iv using compound formulated in Solutol HS15 and ethyl alcohol measured after 24 hrs by HPLC/MS method; format: ADME, organism-based, Neoplasm, Calu-3; parameters: dose 60 mg/kg, route intravenous; settings: in vivo
Summary of the method: as §1

[14] = test system: Mus musculus; assay: Toxicity in Balb/c mouse assessed as serum ALP level at 25 mg/kg, ip dosed daily for 8 days using compound formulated in Solutol HS15 and ethyl alcohol measured on day 6; format: organism-based; parameters: dose 25 mg/kg, route intraperitoneal; settings: in vivo, 192 h
[15] = Drug level in liver of Balb/c mouse xenografted with human Calu3 cells at 60 mg/kg, iv using compound formulated in Solutol HS15 and ethyl alcohol measured after 24 hrs by HPLC/MS method; format: ADME, organism-based, Calu-3; parameters: dose 60 mg/kg, route intravenous; settings: read-out: Drug uptake
Summary of the method: as §1

[16] = Stability in injectable solution with Solutol HS15 and ethyl alcohol and 0.9% NaCl assessed as drug hydrolysis within 7 hrs at 37 degC by HPLC method; format: physicochemical; settings: read-out: Drug degradation
[17] = test system: NCI-H1299; assay: Anticancer activity against human H1299 cells at 0.03 to 30 uM by sulforhodamine B assay; format: functional, cell-based
Summary of the method: as §3

[18] = Pro-drug conversion in pH 7.4 PBS solution assessed as oncrasin-72 release at 0.5 mg/ml by HPLC method; format: ADME; settings: buffer, TDE = time-dependent effect
Summary of the method: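 Stock in DMSO/acetonitrile was diluted in PBS pH 7.4 to 0.5 mg/ml, with final 12% DMSO and 18% acetonitrile. Incubated at 37°C for up to 24 h. Aliquots taken at 0.5, 1, 3, 6 and 24 h were held at −20°C, then diluted 50-fold in acetonitrile for HPLC. One of two experiments shown.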

[19] = Stability in injectable solution with Solutol HS15 and ethyl alcohol and 0.9% NaCl assessed as drug hydrolysis within 7 hrs at room temperature by HPLC method; format: physicochemical; settings: injectable solution; read-out: Drug degradation
[20] = test system: Intestine; assay: Drug level in intestine of Balb/c mouse xenografted with human Calu3 cells assessed as aldehyde metabolite level at 60 mg/kg, iv using compound formulated in Solutol HS15 and ethyl alcohol measured after 24 hrs by HPLC/MS method; format: ADME, organism-based, Calu-3; parameters: dose 60 mg/kg, route intravenous; settings: in vivo
Summary of the method: as §1

[21] = test system: Plasma; assay: Pro-drug conversion in human plasma assessed as oncrasin-72 release by HPLC method; format: ADME, cell-free
[22] = test system: Mus musculus; assay: Toxicity in Balb/c mouse assessed as serum ALT level at 150 mg/kg, ip dosed daily for 3 days using compound formulated in Solutol HS15 and ethyl alcohol measured on day 6; format: organism-based; parameters: dose 150 mg/kg, route intraperitoneal; settings: in vivo, 72 h
[23] = test system: Spleen; assay: Drug level in spleen of Balb/c mouse xenografted with human Calu3 cells assessed as aldehyde metabolite level at 60 mg/kg, iv using compound formulated in Solutol HS15 and ethyl alcohol measured after 24 hrs by HPLC/MS method; format: ADME, organism-based, Calu-3; parameters: dose 60 mg/kg, route intravenous; settings: in vivo
Summary of the method: as §1

[24] = test system: Kidney; assay: Drug level in kidney of Balb/c mouse xenografted with human Calu3 cells assessed as aldehyde metabolite level at 60 mg/kg, iv using compound formulated in Solutol HS15 and ethyl alcohol measured after 24 hrs by HPLC/MS method; format: ADME, organism-based, Calu-3; parameters: dose 60 mg/kg, route intravenous; settings: in vivo
Summary of the method: as §1

[25] = Stability in powder form in non-evacuated chambers at 37 degC after 90 days by HPLC method; format: physicochemical; settings: read-out: Stability
Summary of the method: as §2

[26] = test system: Tumour; assay: Drug level in tumor of Balb/c mouse xenografted with human Calu3 cells assessed as oncrasin-72 level at 60 mg/kg, iv using compound formulated in Solutol HS15 and ethyl alcohol measured after 24 hrs by HPLC/MS method; format: ADME, organism-based, Neoplasm, Calu-3; parameters: dose 60 mg/kg, route intravenous; settings: in vivo
Summary of the method: as §1

[27] = test system: Mus musculus; assay: Toxicity in Balb/c mouse assessed as mortality level at 300 mg/kg, ip using compound formulated in Solutol HS15 and ethyl alcohol measured after 1 day; format: organism-based; parameters: dose 300 mg/kg, route intraperitoneal; settings: in vivo, 24 h
Summary of the method: (§5)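 Acute toxicity: 3 Balb/c mice (7–8 weeks) per group, given i.p. 300 mg/kg on day 1 and again on day 2. Deaths were recorded by day; survivors were followed for 2 weeks.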

[28] = Stability in powder form in non-evacuated chambers at 37 degC after 1 to 14 days by HPLC method; format: physicochemical
Summary of the method: as §2

[29] = test system: Mus musculus; assay: Toxicity in Balb/c mouse assessed as mortality at 150 mg/kg, ip dosed daily for 3 days using compound formulated in Solutol HS15 and ethyl alcohol measured on day 5; format: organism-based; parameters: dose 150 mg/kg, route intraperitoneal; settings: in vivo, 72 h
[30] = test system: Mus musculus; assay: Toxicity in Balb/c mouse assessed as survival at 300 mg/kg, ip using compound formulated in Solutol HS15 and ethyl alcohol; format: organism-based; parameters: dose 300 mg/kg, route intraperitoneal; settings: in vivo
Summary of the method: as §5

[31] = test system: Lung; assay: Drug level in lung of Balb/c mouse xenografted with human Calu3 cells assessed as oncrasin-72 level at 60 mg/kg, iv using compound formulated in Solutol HS15 and ethyl alcohol measured after 24 hrs by HPLC/MS method; format: ADME, organism-based, Calu-3; parameters: dose 60 mg/kg, route intravenous; settings: in vivo
Summary of the method: as §1

[32] = Stability in stock solution with Solutol HS15 and ethyl alcohol solvent at 4 degC by HPLC method; format: physicochemical
Summary of the method: (§6)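 Stock solutions were made by dissolving compound in 75% (w/v) Solutol HS15 in ethanol (about 20% v/v ethanol). Final concentrations were 8 mg/ml for prodrug and 5 mg/ml for parent. Stocks were stored at 4°C or room temperature; aliquots were frozen at −20°C before HPLC.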

[33] = test system: Liver; assay: Drug level in liver of Balb/c mouse xenografted with human Calu3 cells assessed as aldehyde metabolite level at 60 mg/kg, iv using compound formulated in Solutol HS15 and ethyl alcohol measured after 24 hrs by HPLC/MS method; format: ADME, organism-based, Calu-3; parameters: dose 60 mg/kg, route intravenous; settings: in vivo
Summary of the method: as §1

[34] = Stability in stock solution with Solutol HS15 and ethyl alcohol solvent at room temperature by HPLC method; format: physicochemical
Summary of the method: as §6

[35] = test system: Mus musculus; assay: Toxicity in Balb/c mouse assessed as changes in blood cell parameters at 150 mg/kg, ip dosed daily for 3 days using compound formulated in Solutol HS15 and ethyl alcohol measured after 48 hrs; format: organism-based; parameters: dose 150 mg/kg, route intraperitoneal; settings: in vivo
[36] = Stability in powder form in non-evacuated chambers at 4 degC by HPLC method; format: physicochemical
Summary of the method: as §2

[37] = Half life in Balb/c mouse at 25 mg/kg, iv using compound formulated in Solutol HS15 and ethyl alcohol by HPLC/MS method; format: ADME, organism-based; parameters: dose 25 mg/kg, route intravenous; settings: in vivo
Summary of the method: as §4

[38] = test system: Kidney; assay: Drug level in kidney of Balb/c mouse xenografted with human Calu3 cells assessed as oncrasin-72 level at 60 mg/kg, iv using compound formulated in Solutol HS15 and ethyl alcohol measured after 24 hrs by HPLC/MS method; format: ADME, organism-based, Calu-3; parameters: dose 60 mg/kg, route intravenous; settings: in vivo
Summary of the method: as §1

Structure (SMILES): O=C(CC1CCCCC1)OCc1cn(Cc2cccc(Cl)c2)c2ccccc12
- Activity [1]: Non-toxic
- Drug uptake [2]: 68.4 µg/g
- Activity [3]: 94 U/L
- Stability [4]: 90 days
- Activity [5]: Active
- t1/2 [6]: 1.25 h
- Drug uptake [7]: 12.6 µg/g
- Activity [8]: 50 U/L
- Activity [9]: Active
- Activity [10]: Active
- Activity [11]: 36.3 U/L
- Activity [12]: 325.5 U/L
- Drug uptake [13]: 4.4 µg/g
- Activity [14]: 76 U/L
- concentration at 24 h [15]: 157000 ng/g
- degraded at 7 h [16]: > 10%
- Activity [17]: inactive
- Drug metabolism [18]: tde
- degraded at 7 h [19]: 10%
- Drug uptake [20]: 5.9 µg/g
- Drug metabolism [21]: metabolite_detected
- Activity [22]: 115.5 U/L
- Drug uptake [23]: 34 µg/g
- Drug uptake [24]: 26.5 µg/g
- remaining at 2160 h [25]: < 5%
- Drug uptake [26]: 4.7 µg/g
- Activity [27]: Toxic
- Stability [28]: Stable
- Activity [29]: Non-toxic
- Survival [30]: 2 weeks
- Drug uptake [31]: 7.7 µg/g
- Stability [32]: 4 weeks
- Drug uptake [33]: 14.9 µg/g
- Stability [34]: 2 weeks
- Activity [35]: Non-toxic
- Stability [36]: 90 days
- half-life [37]: 1 h
- Drug uptake [38]: 7.3 µg/g
